Compound activity from PubChem.
This is a sample that favours compounds with a hit; in the whole collection about 2.3% have one here.
TRPC6 inhibitor: mouse TRPC6 channel inhibition; Q61143; HEK293-TRPC6, membrane potential dye, ACh-evoked depolarization; hits give low values; B-score at 10 µM; 1.1% of 310,000 active; AID 2553;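 active = B-score under library mean minus 3 SD, initial fluorescence not abnormally high, positive integrated signal ratio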;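 note: B-score derived from integrated fluorescence ratio over the kinetic read; more negative B-score means stronger inhibition of depolarization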
TRPC4 PAM: allosteric potentiators of mouse TRPC4 channel; 0.42% of 310,000 active; HEK293 TRPC4beta/mu-opioid, DAMGO EC20, Fluo-4 Ca2+ flux; hits give high values; Q9QUQ5; B-score at 10 µM; AID 2227;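 active = B-score of calcium response area above 5 SD of library B-scores, with initial fluorescence ratio within 5 SD of library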;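 note: B-score of integrated fluorescence ratio over time as area under calcium response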
Target sequence (Q9QUQ5 whole entry, looked up): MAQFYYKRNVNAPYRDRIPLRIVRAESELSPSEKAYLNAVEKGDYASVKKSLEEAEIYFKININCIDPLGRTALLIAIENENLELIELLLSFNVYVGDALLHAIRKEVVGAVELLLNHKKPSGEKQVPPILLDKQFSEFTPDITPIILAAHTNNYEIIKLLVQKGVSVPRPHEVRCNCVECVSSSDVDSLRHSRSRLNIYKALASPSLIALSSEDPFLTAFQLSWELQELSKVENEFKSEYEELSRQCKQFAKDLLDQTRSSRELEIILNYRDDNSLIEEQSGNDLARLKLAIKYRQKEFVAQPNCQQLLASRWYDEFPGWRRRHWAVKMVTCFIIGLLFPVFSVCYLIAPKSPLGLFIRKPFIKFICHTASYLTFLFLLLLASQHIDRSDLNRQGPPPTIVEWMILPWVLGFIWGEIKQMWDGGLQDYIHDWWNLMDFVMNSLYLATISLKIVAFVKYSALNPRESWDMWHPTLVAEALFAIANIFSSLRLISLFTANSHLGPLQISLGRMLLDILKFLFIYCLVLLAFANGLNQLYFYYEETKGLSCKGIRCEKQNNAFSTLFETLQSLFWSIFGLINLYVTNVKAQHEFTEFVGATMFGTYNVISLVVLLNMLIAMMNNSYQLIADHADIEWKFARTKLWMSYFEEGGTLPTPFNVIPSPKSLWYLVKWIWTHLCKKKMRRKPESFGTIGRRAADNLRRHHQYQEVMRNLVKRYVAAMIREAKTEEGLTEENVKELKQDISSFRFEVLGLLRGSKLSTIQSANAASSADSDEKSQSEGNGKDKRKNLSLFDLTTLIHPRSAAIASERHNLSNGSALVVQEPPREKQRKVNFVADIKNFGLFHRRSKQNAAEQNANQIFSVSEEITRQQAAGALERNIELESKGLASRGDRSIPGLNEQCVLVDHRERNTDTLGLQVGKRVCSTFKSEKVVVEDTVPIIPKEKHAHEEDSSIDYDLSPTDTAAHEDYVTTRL
TRPC4 block: blocks the mouse TRPC4 cation channel. Q9QUQ5. HEK293 TRPC4beta/mu-opioid, DAMGO-evoked Fluo4 calcium flux; hits give low values. B-score at 10 µM. 0.39% of 300,000 active. AID 2247;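 active = B-score over 3 SD under the library average, no early fluorescence shift, positive overall ratio signal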
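System: stable TRPC4beta/mu-opioid receptor HEK293 cells; Dosing: single-point compound dosing; Measured by: Fluo4 Ca2+ flux fluorescence; Read-out basis: per-well B score of integrated baseline-normalized Fluo4 ratio.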
TRPC6 act: activators of mouse TRPC6 channel. B-score at 10 µM. Q61143. 0.13% of 310,000 active. HEK293-TRPC6 membrane potential dye fluorescence; hits give high values;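 active = B-score of the integrated fluorescence ratio above library mean plus 3 SD, and starting fluorescence ratio within library mean plus 5 SD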;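 note: higher score means more depolarization so channel activation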
TRPC4 agonist: activators of mouse TRPC4 channel; Q9QUQ5; HEK293 TRPC4beta/mu-opioid, Fluo4 calcium fluorescence; hits give high values; B-score at 10 µM; 0.49% of 310,000 active; AID 2237;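 active = B-score above 5 SD of library B-scores, and initial fluorescence ratio not above library mean plus 5 SD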;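 note: positive B-score marks a calcium rise read as TRPC4 activation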
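Technique: kinetic Fluo4 calcium fluorescence; Test system: TRPC4beta and mu-opioid receptor HEK293 stable cells; Measure: B-scored integrated calcium fluorescence ratio; Benchmarks: low control buffer alone, high control maximal DAMGO; Schedule: 45 min room-temperature Fluo4 loading, 110 s read.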
TRPC4 sel inh 2: second selectivity test of TRPC6 inhibitors: effect on mouse TRPC4; shares compounds with TRPC6 inhibitor; HEK293 TRPC4/MOR, membrane potential dye fluorescence; channel activated by saturating DAMGO dose; inhibition, % at 10 µM; 42% of 920 active; AID 2776;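 active = compounds whose fluorescence signal differed from control wells by over 3 SD, either direction, in both duplicate plates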
TRPC4 spec: mouse TRPC4 off-target activity of TRPC6 inhibitors; activity change, negative = inhibition, % at 10 µM; 61% of 920 active; HEK293 TRPC4/mu-opioid, membrane potential fluorescence; shares compounds with TRPC6 inhibitor; AID 2777;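 active = rise or fall in signal beyond 3 SD of buffer-only wells in both replicate plates, either sign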;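 note: integrated kinetic ratio of fluorescence range over baseline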
HEK293 MPD ctr 2-1: second check of TRPC6 inhibitor effects in parental HEK293 cells. 31% of 920 active. AID 2779. parental HEK293 membrane potential dye fluorescence; maximal acetylcholine challenge after compound addition. shares compounds with TRPC6 inhibitor. signal change vs control, % at 10 µM;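 active = membrane potential signal moving either way by over 3 SD of the maximum-effect control, in both duplicate plates, meaning non-specific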
HEK293 MPD ctr-1: counter-screen for TRPC6 inhibitors: effect in parental HEK293 cells; shares compounds with TRPC6 inhibitor; parental HEK293 membrane potential dye fluorescence; membrane potential signal change, % at 10 µM; 60% of 920 active; AID 2780;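 active = membrane potential signal shifting up or down by more than 3 SD of buffer-only wells, on both duplicate plates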
HEK293 MPD ctr-2: counter-screen for TRPC6 modulators: effect in parental HEK293 cells. shares compounds with TRPC6 inhibitor. membrane potential dye fluorescence. membrane potential signal change, % at 10 µM. 51% of 2,400 active. AID 488924;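 active = membrane potential signal moves up or down beyond 5 SD from buffer-only wells, on both duplicate plates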
HEK293 MPD ctr 2-2: parental HEK293 nonspecific activity of TRPC6 modulators, second screen; shares compounds with TRPC6 inhibitor; membrane potential dye fluorescence; after compound, maximal acetylcholine stimulation; inhibition, % at 10 µM; 14% of 2,400 active;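 active = membrane potential signal drops by more than 5 SD from the mean control signal, in both duplicate plates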;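 note: plate controls were acetylcholine ECmax control wells for no effect and buffer only wells for full effect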
TRPC4 ctr mod: tests whether TRPC6 modulators also affect mouse TRPC4; HEK293 TRPC4/mu-opioid, membrane potential fluorescence; percent change from control (negative = decrease, positive = increase), % at 10 µM; shares compounds with TRPC6 inhibitor; 69% of 2,400 active;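 active = membrane potential signal moved up or down beyond 5 SD of buffer control wells, in both duplicate plates, actives on both sides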;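 note: plate controls were assay buffer wells for no effect and DAMGO maximal-effect wells for full effect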
TRPC4/MOR inh 2: mouse TRPC4 off-target activity of TRPC6 modulators, second screen. HEK293 TRPC4/mu-opioid, membrane potential dye fluorescence; stimulated with maximal-effect DAMGO. 55% of 2,400 active. inhibition, % at 10 µM. shares compounds with TRPC6 inhibitor;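 active = drop in membrane potential signal beyond 5 SD of the control wells in both duplicate plates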;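 note: TRPC4 counter screen for TRPC6 hits run under conditions tuned for TRPC6 not TRPC4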
TRPC6 block conf: confirmation of mouse TRPC6 inhibitors. 43% of 3,300 active. inhibition, % at 10 µM. HEK293-TRPC6, membrane potential dye, ACh-evoked depolarization. shares compounds with TRPC6 inhibitor;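 active = fluorescence ratio falls more than 5 SD below the full-stimulation control mean, in both duplicate runs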;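 note: integrated fluorescence ratio of peak minus minimum over baseline after agonist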
TRPC6 act conf: mouse TRPC6 activator confirmation; shares compounds with TRPC6 inhibitor; HEK293-TRPC6 membrane potential dye fluorescence, FDSS; activation, % at 10 µM; 11% of 2,800 active;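 active = ratio signal rise beyond 5 SD above unstimulated control wells' mean, seen in both duplicate runs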;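 note: plate controls were buffer EC0 wells for no effect and acetylcholine ECmax response for full effect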
* marks the source's active call; other numbers are inactive results; i = inactive; / = no result shown.

SMILES | TRPC6 inhibitor | TRPC4 PAM | TRPC4 block | TRPC6 act | TRPC4 agonist | HEK293 MPD ctr-2 | HEK293 MPD ctr 2-2 | TRPC4 ctr mod | TRPC4/MOR inh 2 | TRPC6 block conf | TRPC6 act conf | others
Cc1ccn2cc(-c3ccc(O)c(O)c3)nc2c1 | -5.3* | i | i | i | i | -120%* | i | -23%* | i | i | i
COc1ccc2c(OC)c3ccoc3nc2c1OC | -5.6* | i | i | i | i | i | i | i | i | i | /
CN(CC1CCCN(CCc2ccccc2F)C1)C(=O)c1ccoc1 (stereo not given) | i | i | i | i | i | / | / | / | / | / | /
CCc1ccccc1OCC(=O)NC1CCCC1 | -5.8* | i | i | i | i | 112%* | i | 20%* | i | 41%* | /
Fc1ccc(C(CCNCc2ccccn2)c2ccc(Cl)cc2)cc1 (stereo not given) | -5.2* | i | i | i | i | 188%* | i | 31%* | 74%* | i | /
COC(=O)c1ccc(Cl)cc1N(Cc1c(F)cccc1Cl)S(C)(=O)=O | -5.3* | i | i | i | 65* | 303%* | 113%* | 44%* | 38%* | i | /
Cc1cc(C)n(-c2nnc(C)n2/N=C/c2ccccc2OCc2ccccc2Cl)n1 | i | i | i | 13* | i | 474%* | i | 85%* | i | i | 116%*
COC(=O)c1cc(C(=O)c2c(C)cc3ccccn23)cc([N+](=O)[O-])c1 | i | i | i | i | i | / | / | / | / | / | /
COc1cc(OC)cc(C(=O)NCC2CCCN(C(=O)c3oc(C)cc3C)C2)c1 (stereo not given) | i | i | i | i | i | / | / | / | / | / | /
CN1C(=S)N(c2cccnc2)C(=O)/C1=C\c1ccc(N(C)C)cc1 | i | i | i | 13* | i | 356%* | i | 108%* | i | i | 106%*
CCOc1ccc(N(CC(=O)N2CCCCC2)S(=O)(=O)c2ccc(Cl)cc2)cc1 | i | i | i | i | i | / | / | / | / | / | /
Cc1cnc(NC(=O)c2sc(Nc3ccccc3)nc2N)o1 | i | i | i | i | i | / | / | / | / | / | /
O=C(NCC1CCCO1)c1c(O)c2ccccc2[nH]c1=O (stereo not given) | i | i | i | i | i | / | / | / | / | / | /
N#Cc1c(NC(=O)c2ccccc2)sc2c1CCCCC2 | i | i | i | i | i | / | / | / | / | / | /
CC(C)(C)NCC(O)(c1ccc(Cl)cc1)c1ccc(Cl)cc1 | i | i | i | i | i | / | / | / | / | / | /
CCN(CC)S(=O)(=O)c1ccc(OC)c(NC(=O)Cn2cnc3c2c(=O)n(C)c(=O)n3C)c1 | i | i | i | i | i | / | / | / | / | / | /
O=[N+]([O-])c1ccc(-c2csc(N3CCc4ccccc4C3)n2)cc1 | i | i | i | i | i | / | / | / | / | / | /
O=C(NCc1cccs1)c1ccc([N+](=O)[O-])cc1Cl | i | i | i | i | i | / | / | / | / | / | /
COc1cccc(CN2C(=O)C(C)N(C(=O)c3c(F)cccc3F)c3ccccc32)c1 (stereo not given) | i | i | i | i | i | / | / | / | / | / | /
COc1ccc(S(=O)(=O)Nc2ccc(N3CCOCC3)nc2)cc1 | -5* | i | i | i | i | i | i | i | i | i | i
CCOC(=O)c1c(N2C(=O)CC(Sc3ccccc3C(=O)O)C2=O)sc2c1CCCC2 (stereo not given) | i | i | i | 18* | i | 147%* | i | 8.0%* | i | i | 120%*
Cc1ccccc1OCCC(=O)OCC(=O)NCCc1ccccc1 | i | i | i | i | i | / | / | / | / | / | /
Cc1cc(CN2CCCC(CO)(Cc3cccc(Cl)c3)C2)n[nH]1 (stereo not given) | i | i | i | i | i | / | / | / | / | / | /
O=C1CCCN1CCCNS(=O)(=O)c1ccc(F)cc1F | i | i | i | i | i | / | / | / | / | / | /
CCOC(=O)N1CCc2c(sc(NC(=O)CN3CCN(C)CC3)c2C(=O)Nc2ccccc2)C1 | -5.3* | i | i | i | i | -83%* | i | -24%* | 46%* | i | i
SMILES | TRPC6 inhibitor | TRPC4 PAM | TRPC4 block | TRPC6 act | TRPC4 agonist | HEK293 MPD ctr-2 | HEK293 MPD ctr 2-2 | TRPC4 ctr mod | TRPC4/MOR inh 2 | TRPC6 block conf | TRPC6 act conf | others
CSc1nc(NS(=O)(=O)c2ccc(F)cc2F)nn1C | i | i | i | i | i | / | / | / | / | / | /
O=C(Nc1scc(-c2ccc(Br)cc2)c1C(=O)O)c1ccccc1F | -5.3* | i | i | i | i | i | i | i | 40%* | 54%* | i
CN(CCOC(=O)C1c2ccccc2Oc2ccccc21)C(C)(C)C | -10* | i | i | i | i | / | / | / | / | 68%* | / | TRPC4 sel inh 2=i;TRPC4 spec=15%*;HEK293 MPD ctr 2-1=24%*;HEK293 MPD ctr-1=11%*
CN(Cc1c(F)cccc1Cl)C(=O)c1cnc2ccccc2n1 | i | i | i | i | i | / | / | / | / | / | /
COc1ccc2nc(C)c3c(c2c1)OC(C)C3 (stereo not given) | -7.5* | i | i | i | i | / | / | / | / | i | i | TRPC4 sel inh 2=i;TRPC4 spec=-17%*;HEK293 MPD ctr 2-1=18%*;HEK293 MPD ctr-1=-236%*
O=Cc1cn(-c2ccccc2)nc1-c1ccccc1 | i | i | i | i | i | / | / | / | / | / | /
